Bioassay records: PubChem, several laboratories
CYP2C9 inh: inhibitors of human CYP2C9. P11712. inhibition, % at 5 µM. CYP2C9 Supersomes, luciferin-H conversion, luminescence. 20% of 96,000 active;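 active = blocking of liver enzyme CYP2C9 beyond about 50% at 5 µM, limit read from the data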
CYP2C9 activ: activators of human CYP2C9; P11712; recombinant CYP2C9, luciferin-H conversion, luminescence; active compounds read high; factor 1 = untreated enzyme, 0 = blocked; activation factor at 5 µM; 1.4% of 96,000 active; AID 1024;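 active = activation factor of 2 or more for CYP2C9 at a 5 µM dose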
CYP2C19 activ: activators of human cytochrome P450 2C19; P33261; recombinant CYP2C19, luciferin-H EGE luminescence; active compounds read high; 0 = fully inhibited enzyme, 1 = untreated enzyme; activation factor at 5 µM; 96,000 tested, under 10 active;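 active = activation factor of at least 2 at 5 µM in the primary screen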
Target sequence (P33261 whole entry, looked up): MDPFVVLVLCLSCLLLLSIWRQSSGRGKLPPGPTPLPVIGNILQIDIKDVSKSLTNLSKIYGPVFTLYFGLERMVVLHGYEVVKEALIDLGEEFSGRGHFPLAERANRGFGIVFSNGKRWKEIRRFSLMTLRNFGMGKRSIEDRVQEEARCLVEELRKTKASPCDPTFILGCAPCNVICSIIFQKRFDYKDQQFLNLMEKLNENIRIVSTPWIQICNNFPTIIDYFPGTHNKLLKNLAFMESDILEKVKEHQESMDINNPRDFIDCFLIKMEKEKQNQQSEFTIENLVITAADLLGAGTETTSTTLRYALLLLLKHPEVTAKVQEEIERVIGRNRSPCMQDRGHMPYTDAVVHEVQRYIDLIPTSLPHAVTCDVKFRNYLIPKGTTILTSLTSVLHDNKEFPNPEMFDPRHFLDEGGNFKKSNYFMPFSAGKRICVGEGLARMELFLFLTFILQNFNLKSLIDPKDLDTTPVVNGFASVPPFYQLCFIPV
Ecoli tolC: growth inhibitors of E. coli BW25113 tolC mutant | AID 573 | OD615 | 2.2% of 65,000 active | growth inhibition, % at 10 µM (by protocol);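 active = growth inhibition at or above a cutoff equal to the mean over every tested compound plus 3 SD, cut at about 60% in these data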;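 note: growth measured after 20 h incubation at 37 °C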
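Signal: optical density read at 615 nm; Assay system: E. coli ΔtolC::kan strain BW25113; Times: 20 h incubation with compound, 37 °C; Dosing: 10 µM final, single dose.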
CYP2C19 inh: inhibitors of human CYP2C19. CYP2C19 Supersomes, luciferin-H EGE luminescence, 30 min. inhibition, % at 5 µM. 21% of 96,000 active;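 active = CYP2C19 inhibition above a set limit at 5 µM in the primary screen, cut at about 50% in these data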
Ecoli WT expand: E. coli BW25113 growth inhibition, expanded screen; OD600 absorbance; growth inhibition, % at 100 µM; 0.15% of 98,000 active;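 active = growth inhibition above about 50% at one test dose, limit read from the data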;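 note: growth measured after 20 h incubation at 37 °C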
Large screens that a line does not name were inactive. Rows were chosen to be rich in hits. Some 29% of all compounds tested hit in one or more screens of this group.

CCOCCCNC(=O)c1c[nH]c2ccc(S(=O)(=O)Nc3cccc(OC)c3)cc2c1=O	CYP2C9 inh 67.7
CCCSc1nc(=O)n2cccc(C)c2n1	none (no result: Ecoli tolC)
CN1CCn2c1nc(N1CCCCC1)nc2=O	none
Cc1cccc(OCc2nc(-c3nonc3N)no2)c1C	CYP2C19 inh 65.9
Cc1sc2nc(C3CC3)nc(N3CCN(S(=O)(=O)c4ccc(F)cc4)CC3)c2c1C	CYP2C9 inh 59.2
COc1ccc(N2CCN(CCCNS(=O)(=O)c3c(C)noc3/C=C/N(C)C)CC2)cc1	CYP2C9 inh 62
COc1ccccc1CNC(=O)c1cc2sccc2n1C	none
CCOc1ccc(-c2nc(C#N)c(N3CCN(C)CC3)o2)cc1	none
O=C(c1cccn2c(=O)c3ccc(Cl)cc3nc12)N1CCN(Cc2ccc3c(c2)OCO3)CC1	CYP2C9 inh 70
O=c1ccccn1Cc1c(Cl)cccc1Cl	none (no result: Ecoli tolC)
Cn1cc(-c2nnnn2-c2cccc(C(F)(F)F)c2)c(C(F)(F)F)n1	CYP2C19 inh 98.5 (no result: Ecoli tolC)
Cc1cc(C)nc(SCC(=O)c2ccc(O)cc2O)n1	none
C=CCn1c(SCC(=O)Nc2ccc3c(c2)CCC3)nnc1-c1cccs1	Ecoli tolC 77
CC1(C)Cc2c(c(N3CCOCC3)nc3sc4c(N5CCOCC5)nnnc4c23)CS1	CYP2C9 inh 78 (no result: Ecoli tolC)
CCn1c2ccccc2c2cc(NC(=O)C(C)Oc3ccccc3)ccc21 (stereo not given)	CYP2C19 inh 61 (no result: Ecoli tolC)
Cc1cc(C)n2cc(CSc3nnnn3-c3ccccc3C)nc2n1	CYP2C9 activ 2.7
O=c1c2ccccc2c(-c2ccccc2)nn1-c1ccc(Cl)c(Cl)c1	none (no result: Ecoli tolC)
O=C(CSc1ncnc2nc[nH]c12)N1CCN(c2ccc(Cl)cc2)CC1	none
Cc1ccc(Nc2nc(Cl)nc(N(C)C#N)n2)cc1	none (no result: Ecoli tolC)
OCCN(CCO)CC(O)COCCC12CC3CC(CC(C3)C1)C2 (stereo not given)	none (no result: Ecoli tolC)
Cc1cccc(NC(=S)NNC(=S)NCc2ccccc2)c1	CYP2C9 inh 59.9 (no result: Ecoli tolC)
O=C(Nc1ncccc1Cl)C1COc2ccccc2O1 (stereo not given)	none (no result: Ecoli tolC)
Cn1c(=O)[nH]c(=O)c2c1nc(NCc1ccccc1)n2CC(O)c1ccccc1 (stereo not given)	none
O=C(CSc1nc2cc(Cl)ccc2s1)c1ccco1	CYP2C19 inh 89
Cc1ccc(Oc2ccc(OCC(=O)NC(C)C(=O)O)cc2)cc1 (stereo not given)	none
O=C(CN1CCN(Cc2ccc(F)cc2Cl)C1=O)NCCc1ccc(Cl)cc1	CYP2C9 inh 67 (no result: Ecoli tolC)
CC(=O)Oc1ccc(N(C(C)=O)S(=O)(=O)c2cccs2)c2ccccc12	CYP2C19 inh 88.5 (no result: Ecoli tolC)
CCOC(=O)c1nnn(-c2nc(OC)nc(N3CCCCC3)n2)c1-c1ccccc1	CYP2C9 inh 55.5, CYP2C19 inh 80.2 (no result: Ecoli tolC)
CC1(C)CC(=O)c2cc(OCC(=O)NCCN3CCOCC3)ccc2O1	none (no result: Ecoli tolC)
O=C1c2ccccc2NC2(CCCCC2)N1c1ccc(O)cc1	CYP2C9 inh 56
COc1ccc(S(=O)(=O)N(CCCN2CCOCC2)Cc2cccc(OC)c2OC)cc1	CYP2C19 inh 58.3 (no result: Ecoli tolC)
COc1cccc(OCc2nc3c4cnn(-c5ccccc5)c4ncn3n2)c1	CYP2C19 inh 53 (no result: Ecoli tolC)
COCCOC(=O)c1c(C)nc(SCC(=O)Nc2ccc(C)cc2)c(C#N)c1-c1ccco1	CYP2C9 inh 92, CYP2C19 inh 64
COC(=O)C1=CN(CC2CCCO2)C=C(C(=O)OC)C1c1ccccc1C(F)(F)F (stereo not given)	none (no result: Ecoli tolC)
N#C/C(=C/c1ccc(N2CCOCC2)o1)c1ccc(Cl)cc1	none (no result: Ecoli tolC)
COc1ccc(-n2cnc3ccccc32)cc1	CYP2C9 inh 59, CYP2C19 inh 61 (no result: Ecoli tolC)
COCCN1C=C(C(=O)OC)C(c2ccc3c(c2)OCO3)C(C(=O)OC)=C1	CYP2C9 inh 70.1, CYP2C19 inh 74.4
CCC(C)NC(=O)c1ccccc1NC(=O)CN(c1ccc(OC)cc1)S(C)(=O)=O (stereo not given)	CYP2C9 inh 98, CYP2C19 inh 72 (no result: Ecoli tolC)
COc1ccc(CCNS(=O)(=O)c2cccc(S(=O)(=O)N3CCCC3)c2)cc1OC	CYP2C9 inh 83.5, CYP2C19 inh 96.3
O=C(CSc1n[nH]c(-c2ccccc2)n1)c1ccccc1	none
O=c1cc(-c2ccccc2)nc2nc(-c3ccccc3)[nH]n12	CYP2C9 inh 59
COC(=O)c1cccc(NC2CC(=O)N(c3ccc(OC)c(OC)c3)C2=O)c1 (stereo not given)	CYP2C19 inh 53
COc1cccc(-c2ccc(-c3noc(-c4ccccc4F)n3)c(OC)n2)c1	CYP2C9 inh 61
C=C1N(c2ccc(Cl)cc2)C(=O)OC1(C)C	CYP2C19 inh 58 (no result: Ecoli tolC)
COc1ccc(NC(=O)c2ccc(Cl)c(S(=O)(=O)N3CCc4ccccc4C3)c2)cn1	Ecoli tolC 62
Cc1nc(C)c(C(=O)Nc2ccc(Oc3ccccc3)cc2)o1	none
COc1ccc(NC(=O)CC2C(=O)N(c3cccc(OC)c3)C(=O)N2CCC(C)C)cc1 (stereo not given)	CYP2C9 inh 62, CYP2C19 inh 66 (no result: Ecoli tolC)
CCOC(=O)CC(C#N)c1cn(C)c2ccccc12 (stereo not given)	CYP2C9 activ 3.5, CYP2C19 inh 87.8
O=C(CN1CCN(Cc2ccccc2Cl)C1=O)NCC1CCCO1 (stereo not given)	none
Clc1ccc(-c2n[nH]c3c2CCC3)cc1Cl	none (no result: Ecoli tolC)
Cc1ccc2sc(-c3ccc(NC(=O)c4cc(-n5cnnc5)ccc4Cl)cc3)nc2c1	none (no result: Ecoli tolC)
CCCN(c1ccc(C(C)C)cc1)S(=O)(=O)c1c(C)noc1C	CYP2C9 inh 81.5
CCc1ccc(N2CC(C(=O)Nc3nccs3)CC2=O)cc1 (stereo not given)	none
CCOC(=O)c1cc(-c2ccc(C)cc2)n(CCC(=O)NC(C)CC)c1C (stereo not given)	CYP2C19 inh 64.1 (no result: Ecoli tolC)
O=C(NCc1ccco1)C1CCN(S(=O)(=O)c2cccc3cccnc23)CC1	none
O=C(O)c1cc2ccccc2n1-c1ccccc1	CYP2C9 inh 53.9
Clc1ccc(OCCCc2nc(-c3cccnc3)no2)c(Cl)c1	Ecoli tolC 95
CCOc1ccc(S(=O)(=O)Nc2ccccc2SC)cc1	CYP2C19 inh 67 (no result: Ecoli tolC)
O=C1c2ccsc2SCCN1Cc1ccc(Cl)cc1Cl	CYP2C19 inh 53.2 (no result: Ecoli tolC)
